Source: ChEMBL document CHEMBL4513216, “Probing the Open Global Health Chemical Diversity Library for Multistage-Active Starting Points for Next-Generation Antimalarials” (ACS Infect Dis, 2020)

Experiment: Toxicity liver stage against HepG2, at 10uM
Type: cell-based
Set-up: test concentration 10 uM, cell line HepG2-A16-CD81EGFP
Conditions: human, HepG2-A16-CD81EGFP cells; read-out: INHIBITION
Method in brief: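 Uninfected HepG2-A16-CD81EGFP cells, 3 × 10^3 per well, 1536-well, plated on prespotted compound at 10 μM final, parasite-free screening media added to match infected plates; puromycin 10 μM positive, DMSO 0.5% negative; run in parallel with 48 h PbLuc assay at 37 °C, 5% CO2; viability by CellTiter-Glo luminescence, normalized to controls.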

Row | SMILES | cytotoxicity at 10 µM [%]
1 | CCOc1ncccc1NC(=O)N1CCC(n2cncn2)CC1 | 6.64
2 | CC(C)CNC(=O)c1ccc(NC(=O)NC(C)C)cc1Cl | 5.92
3 | O=C(NCC(O)c1cccc(F)c1)c1sccc1OC(F)F (stereo unspecified) | 0.547
4 | CCc1nc2n(n1)CC(NCc1cnc(N(CC)CC)s1)CC2 (stereo unspecified) | 7.39
5 | O=C1NCCN(Cc2ccoc2)C1CC(=O)N1CCc2sccc2C1 (stereo unspecified) | -3.45
6 | COC(=O)CC1CN(Cc2ccn(-c3ccc(F)cc3)n2)CCO1 (stereo unspecified) | -7.83
7 | COCCc1noc(CN2CCCC2c2noc(C3CC3)n2)n1 (stereo unspecified) | 1.33
8 | CN(C)C(=O)C1CCN(C2CCN(CC3CCC3)CC2)CC1 | 2.82
9 | Cc1ccc(-c2noc(CNCC3CN(C)CCO3)n2)cc1F (stereo unspecified) | -1.51
10 | CCN(C(=O)c1nc2c(s1)CCCN2Cc1ccccc1)C(C)C | 14.2
11 | Cc1ccc(OCC2CCCN(C(=O)Cn3ccccc3=O)C2)cc1 (stereo unspecified) | 0.55
12 | CCOc1ccc2nc(NC(=O)c3c(C(=O)O)cnn3C)sc2c1 | 6.47
13 | COc1ccc(CNCc2ccnc(N3CCCCC3)c2)cc1OC | 0.222
14 | Cc1csc2c(C3CCCN(C(=O)Cn4cncn4)C3)nc(C)n12 (stereo unspecified) | 5.27
15 | COCc1ncc(CN2C[C@@H](C(=O)O)[C@H](C(C)C)C2)cn1 | -2.97
16 | O=C1CC(c2ccncc2)C2(CCN(CCc3ccccc3)CC2)N1 (stereo unspecified) | -1.58
17 | COc1cc(C(C)=O)ccc1OCC(=O)N(Cc1ccsc1)C1CC1 | 1.88
18 | Cc1nnc(N2CCCC3(CN(Cc4ccc(C)s4)CCO3)C2)o1 (stereo unspecified) | -14.6
19 | OCCN1CCN(CCOCC(F)(F)F)CC1 | -4.47
20 | CC(C)c1nsc(N2CCCOCC2)n1 | -7.86
21 | CCCNCc1ccc(-c2ccnc3[nH]ccc23)cc1 | 66
22 | CC(C)OCCN1CCC(Nc2ncc(Br)cn2)CC1 | 2.83
23 | Cn1ccc(C(=O)N2CCOC3(COCCN(CC4CC4)C3)C2)n1 (stereo unspecified) | 7.61

Row | SMILES | cytotoxicity at 10 µM [%]
24 | O=C(NCCSc1ccccc1)[C@H]1CNC[C@@H](C(=O)N2CCOCC2)C1 | -3.03
25 | CN(C)Cc1cnc(C2CCN(C(=O)c3cccc(Cl)c3)C2)[nH]1 (stereo unspecified) | -3.36
26 | Cc1ccc(CCNC(=O)NCCCC(N)=O)c(C)c1 | 5.71
27 | CN(C)CC1CN(Cc2nnc(-c3ccccc3Cl)o2)CCO1 (stereo unspecified) | 1.56
28 | Cc1cnn(CC(C)NCc2ccccc2OCc2cccnc2)c1 (stereo unspecified) | -12.9
29 | COC(=O)c1ccoc1CN(C1CC1)C1CCS(=O)(=O)C1 (stereo unspecified) | 2.22
30 | O=C(Nc1cccnc1)c1noc2c1CN(S(=O)(=O)C1CC1)CC2 | 7.06
31 | O=C(NCC1CC1)C1CN(C(=O)NC2CCCC2)Cc2cncn2C1 (stereo unspecified) | -106
32 | Cc1cnc(N2CCOC(C(=O)NCc3ccccc3)C2)s1 (stereo unspecified) | -2.84
33 | CC(=O)N1CC[C@H]2CC(=O)N(C3CC3)CC[C@H]2C1 | -0.434
34 | COc1cccc2[nH]cc(CCNC(=O)N3CCOCC3C3CC3)c12 (stereo unspecified) | 12.1
35 | Cc1ccnc(OC[C@@]23CCO[C@@H]2CCN(c2ncccn2)C3)n1 | 4.86
36 | CNC(=O)Cc1noc(-c2cc3c(s2)CCC(C)C3)n1 (stereo unspecified) | 4.75
37 | CCCn1nc2c(cc1=O)CN(Cc1c(C)noc1C)CC2 | -5.03
38 | CCOc1ccc(C(=O)N2CCCC(c3nccn3C)C2)cc1OCC (stereo unspecified) | -6.77
39 | CC(NC(=O)Nc1ccccc1CN1CCOCC1)c1nccs1 (stereo unspecified) | 2.1
40 | NC(=O)CC1CCN(C(=O)c2csc(-c3ccccc3F)n2)CC1 | -1.29
41 | O=C(c1cnc2ccc(Cl)cc2c1NCc1ccco1)N1CCCCC1 | 4.38
42 | CN(C)C1CCCN(C(=O)NCc2ccccc2-n2cccn2)C1 (stereo unspecified) | -4.14
43 | O=C(Nc1ccccc1)c1cc2n(n1)CCCN(C(=O)N1CCCC1)C2 | -70.3
44 | O=C(O)c1c(-c2cncnc2)ncc2c1CCN(Cc1ccco1)C2 | -2.69
45 | O=C(NCc1ccc(F)cc1)NCC(O)(c1ccco1)C1CC1 (stereo unspecified) | -115
46 | CC(C)Oc1cc(N2CCN(Cc3ccsc3)C(CCO)C2)nc(N)n1 (stereo unspecified) | -6.35

Row | SMILES | cytotoxicity at 10 µM [%]
47 | O=C(Cc1cccc(O)c1)N1CCCC(O)(CN2CCCC2)CC1 (stereo unspecified) | -4.68
48 | COC(=O)c1cc(OC)ccc1NCC(=O)NCC(=O)N1CCCC1 | 0.431
49 | O=C1NCCO[C@H]2CN(C(=O)Cc3ccco3)CC[C@@H]12 | -105
50 | CCN(CC)C(=O)CSc1sc2c(O)cc(=O)[nH]c2c1C(N)=O | 0.488
51 | CSc1ncccc1C(=O)NCC(c1ccco1)N(C)C (stereo unspecified) | 2.57
52 | CN1CCN(C(=O)c2cncc(CC3CCCN(C)C3)c2)CC1 (stereo unspecified) | 7.87
53 | Cc1oc(-c2ccc(F)cc2F)nc1CN1C[C@@H](C)O[C@@H](C)C1 | -39.9
54 | CCn1c(Cn2cncn2)nnc1C1CCN(C(=O)CCSC)CC1 | -13.6
55 | Cc1cnc(N2C[C@H]3C[C@H](C(=O)N4CCN(C)CC4)N(C)[C@H]3C2)nc1 | -135
56 | O=C(NC[C@H]1OC[C@@H](NC2CCCC2)[C@@H]1O)C1CCCC1 | -2.15
57 | COc1ccccc1OCCNC(=O)CN1CCN(C)CC1C (stereo unspecified) | -12.1
58 | O=C(O)c1nc(SCc2ccccc2)ncc1Br | 0.231
59 | Cc1ccccc1CN(C)C(=O)CN1CCCC(Cn2cncn2)C1 (stereo unspecified) | -2.87
60 | O=C1CCCN1CCCC(=O)N1CCCC(Cc2cccnc2)C1 (stereo unspecified) | -4.5
61 | CN(C)CCN1CCOCC2(CCN(Cc3ccc[nH]3)CC2)C1 | 0.626
62 | Cc1cc(CNCC2(O)CCCN(CCCc3ccccc3)C2=O)n[nH]1 (stereo unspecified) | -2.4
63 | O=C(CCCn1cncn1)NC1(c2cccc(Br)c2)CC1 | 9.57
64 | CN(CCO)C[C@@H]1CN(Cc2ccccc2C#N)C[C@@H]1CO | -0.951
65 | Cc1ccc(-c2nnc(CN3CCOC(Cn4cncn4)C3)o2)cc1 (stereo unspecified) | -10.2
66 | Cc1cccc(CNC(=O)CC2CCN(Cc3ccccn3)CC2)n1 | 10.1
67 | CCOc1ncccc1C(=O)NC1CCCN(c2ncccn2)C1 (stereo unspecified) | -23.5
68 | Cc1nc(C2CCCN2C(=O)CCCn2cncn2)no1 (stereo unspecified) | 6.62
69 | COc1ccccc1OCCNC(=O)CN1CCc2cncnc2C1 | -15.6

Row | SMILES | cytotoxicity at 10 µM [%]
70 | Cc1cccc(CN2C(=O)CCC23CCN(C(=O)c2ccco2)CC3)n1 | 4.17
71 | CCn1c(SCC(=O)N2CCCC2)nc2cc(C)[nH]c2c1=O | 7.44
72 | C1CC(CO[C@@H]2CC[C@H]3[C@H]2OCCN3CC2CC2)CCO1 | 11.4
73 | CCOc1cccc(C(=O)NCCC(=O)NCc2ccncc2)c1 | 0.961
74 | Cc1cc(NCc2cccc(C#N)c2)ccc1C(N)=O | 10.1
75 | O=C1CC(c2ccc3c(c2)OCO3)c2cnn(C3CCCC3)c2N1 (stereo unspecified) | 24.3
76 | Cc1nc(O)cc(CN2CC=C(c3cnn(-c4ccccc4)c3)CC2)n1 | -10.5
77 | COc1cccc(CN2CCCCC2c2n[nH]cc2-c2cc(C)no2)c1 (stereo unspecified) | 17.1
78 | CSCC(C)(O)CNc1ncccc1C(F)(F)F (stereo unspecified) | 13.7
79 | CCN(c1cc(C)cc(C)c1)S(=O)(=O)c1cc(C(=O)O)cs1 | -1.92
80 | O=C(NCC1(O)COCCN(Cc2ccc(O)cc2)C1)c1cnccn1 (stereo unspecified) | -12.8
81 | Cc1cc(CN2CCCC2c2c(C)nn(C)c2Cl)no1 (stereo unspecified) | -6.98
82 | COc1ncccc1NC(=O)NC(C)(C)c1ncc(C)s1 | -9.44
83 | CN1C[C@@H]2CN(C(=O)C3CC=CC3)C[C@@H]2C1=O | -114
84 | Cc1nn(-c2ccccc2)c(C)c1CNC1CCc2ncnn2C1 (stereo unspecified) | 2.87
85 | Cc1nn2c(N3CCCC(C#N)C3)cc(-c3ccccc3)nc2c1C (stereo unspecified) | -0.828
86 | CC1CCCN(C(=O)c2ncncc2Cl)C1 (stereo unspecified) | 8.43
87 | CC(NC(=O)Nc1cccnc1N1CCOCC1)c1ccccn1 (stereo unspecified) | 0.456
88 | O=C(c1cccnc1)N1CCC2(CC1)COC(COc1ccccn1)C2 (stereo unspecified) | -0.735
89 | Cn1ccnc1CN1CCC2(CC1)CC(Oc1cccnc1)C2 | -20.7
90 | CCc1noc(C(C)N2CCN(c3ccc(C#N)cn3)CC2)n1 (stereo unspecified) | 4.78
91 | NC(=O)c1ccc(CNCC2CCN(CCO)CC2)cc1 | -9.93
92 | CN(Cc1csc(-c2cccs2)n1)Cc1cccnc1N | -1.06

Row | SMILES | cytotoxicity at 10 µM [%]
93 | Cc1occc1C(=O)N1Cc2nccn2CC(CN2CCOCC2)C1 (stereo unspecified) | -117
94 | O=C1CN(CC[C@@H](O)c2ccccc2)CCN1c1ccccc1Cl | 1.29
95 | COc1ccccc1C(=O)N1CCC(Nc2ccc(C)nn2)CC1 | -4.05
96 | O=C1N(Cc2ccc(F)c(F)c2)CCCC1(O)CNCc1cccnc1 (stereo unspecified) | 0.598
97 | CN1CSC[C@H]1C(=O)N1CCN(Cc2cccc(Cl)c2)CC1 | -4.28
98 | Oc1cc(C2CCCCN2Cc2cccs2)nc(-c2ccncc2)n1 (stereo unspecified) | 7.78
99 | CC(C)Cc1nc(CS(=O)(=O)C(C)C(=O)N2CCOCC2)no1 (stereo unspecified) | 3.13
100 | O=C1NCC(C(=O)Nc2ncc(Cc3ccccc3F)s2)N1 (stereo unspecified) | -1.11
101 | CN(C)Cc1cc(CC2(NCc3ccccc3Cl)COC2)no1 | 4.14
102 | Cn1ccnc1COc1ccc(NC(=O)CCC2CCCO2)cc1 (stereo unspecified) | 4.34
103 | O=C(NC1CC1)[C@@H]1C[C@@H]2CCN(Cc3ccccc3)C[C@@H]2O1 | -65.8
104 | Cc1ccc(NC2CCN(C(=O)c3n[nH]c4ccccc34)CC2)nn1 | 2.96
105 | COC(=O)CN1CC(c2nc(Cc3ccccc3)no2)C1 | -22.9
106 | CS(=O)(=O)c1ccc(CNC(=O)N2CCC(CO)CC2)cc1 | -11.6
107 | Cc1ccc([C@@]2(O)CC[C@@H]3CN(S(=O)(=O)c4cn(C)nc4C)C[C@@H]32)cc1 | -16.2
108 | CC(C)CNC[C@H]1COCc2nc3cccnc3n21 | -4.48
109 | Cc1cnc(N2C[C@@H]3CCN(CC4CC4)C(=O)[C@H]3C2)nc1 | 3.47
110 | COCCNC(=O)CCNc1cc(C)nc(-c2ccncc2)n1 | -1.26
111 | CCN(CC)CC[C@H]1CN(C(=O)C2CCC2)CC[C@H]1CC(=O)O | 1.35
